Reference: ChEMBL document CHEMBL4265867, “Affinity-based small fluorescent probe for NAD(P)H:quinone oxidoreductase 1 (NQO1). Design, synthesis and pharmacological evaluation” (Eur J Med Chem, 2017)
pEC50, pIC50: −log10 of the molar value. Activity calls are given as the source filed them. The calls are words filed in the database; no cut-off is given here.

Columns and labels:
[1] = target: T1, NAD(P)H dehydrogenase [quinone] 1 (Homo sapiens, UniProt P15559); experiment: Binding affinity to NQO1 in human A549 cells at 10 uM incubated for 10 mins by DAPI staining based fluorescence microscopy imaging; assay type: cell-based
How it was run: (§1)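 A549 cells were rinsed with serum-free medium. Probe, from a 10 mM DMSO stock diluted in serum-free medium, was applied at 10 or 50 μM for 10 min at 37 °C, then washed off. For the inhibition condition, 10 μM DIC was co-incubated with the probe under the same conditions. Nuclei were stained with DAPI and cells imaged by laser scanning confocal microscopy.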

[2] = target: T1, NAD(P)H dehydrogenase [quinone] 1; experiment: Binding affinity to NQO1 in human A549 cells at 10 uM incubated for 10 mins in presence of 10 uM DIC by DAPI staining based fluorescence microscopy imaging; assay type: cell-based; how it was run: as §1
[3] = target: T1, NAD(P)H dehydrogenase [quinone] 1; experiment: Binding affinity to NQO1 in human A549 cells at 50 uM incubated for 10 mins by DAPI staining based fluorescence microscopy imaging; assay type: cell-based; how it was run: as §1
[4] = target: T1, NAD(P)H dehydrogenase [quinone] 1; experiment: Inhibition of recombinant human NQO1 assessed as reduction in oxidation of NADPH to NADP+ using b-lap as substrate and NADPH in presence of 0.14% (w/v) BSA
[5] = target: T1, NAD(P)H dehydrogenase [quinone] 1; experiment: Binding affinity to NQO1 in human A549 cells at 50 uM incubated for 10 mins in presence of 10 uM DIC by DAPI staining based fluorescence microscopy imaging; assay type: cell-based; how it was run: as §1
[6] = target: T1, NAD(P)H dehydrogenase [quinone] 1; experiment: Binding affinity to recombinant human NQO1 by fluorescence polarization competition assay
How it was run: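 Fluorescence polarization was read at 485 nm excitation and 535 nm emission in HEPES buffer. Free-probe mP was first measured over a range of probe concentrations without protein. For competition, wells held varying probe concentrations with NQO1 added from a 100 nM solution. IC50 was taken from a plot of % inhibition against concentration.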

Activity [1]: Active
Activity [2]: inactive
Activity [3]: Active
pIC50 [4]: 6.01
Activity [5]: inactive
pEC50 [6]: 5.53
Structure (SMILES): O=C1OC2(c3ccc(O)cc3Oc3cc(O)ccc32)c2ccc(NC(=S)NCCCCCCOc3ccc(/C=C/C(=O)c4c(O)c5ccccc5oc4=O)cc3)cc21
